≈ marks a conversion by molar mass, not a printed value. Calls of active or inactive are those of the source. No cut-off for these calls is given here.
How the values were obtained:
[1] = tested on: Mycolicibacterium smegmatis; assay: Antimicrobial activity against Mycobacterium smegmatis MC2 155 ATCC 700084 at 125 mg/L after 72 hrs by MTT assay in presence of EtBr; assay type: functional
[2] = tested on: Mycolicibacterium smegmatis MC2 155; assay: Inhibition of multidrug resistance efflux pump in Mycobacterium smegmatis MC2 155 ATCC 700084 assessed as reduction in EtBr MIC at 125 mg/L by MTT assay relative to control
[3] = tested on: Mycolicibacterium smegmatis; assay: Antimicrobial activity against Mycobacterium smegmatis MC2 155 ATCC 700084 after 72 hrs by MTT assay; assay type: functional; conditions: MC2 155 ATCC 700084, 72 h
[4] = tested on: Mycolicibacterium smegmatis MC2 155; assay: Inhibition of multidrug resistance efflux pump in Mycobacterium smegmatis MC2 155 ATCC 700084 assessed as EtBr accumulation at 31.5 mg/L measured every 3 mins interval for 45 mins by spectrofluorometric method
Procedure, shortened: (§1)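 Cells are grown in 7H9/OADC at 37 °C to OD600 0.8, then pelleted and exposed to EtBr with test compound. Verapamil, reserpine, CCCP and DMSO serve as controls. EtBr fluorescence (excitation 530 nm, emission 600 nm) is read every 3 min for 45 min in a microplate spectrofluorimeter. Test concentrations are fractions (1/2, 1/4, 1/8) of each compound's MIC.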

[5] = tested on: Mycolicibacterium smegmatis MC2 155; assay: Inhibition of multidrug resistance efflux pump in Mycobacterium smegmatis MC2 155 ATCC 700084 assessed as EtBr accumulation at 31.5 mg/L measured every 3 mins interval for 45 mins by fluorometric method; procedure, shortened: as §1
[6] = tested on: Mycolicibacterium smegmatis MC2 155; assay: Inhibition of multidrug resistance efflux pump in Mycobacterium smegmatis MC2 155 ATCC 700084 assessed as EtBr accumulation at half concentration of MIC measured every 3 mins interval for 45 mins by fluorometric method; procedure, shortened: as §1
[7] = tested on: Mycolicibacterium smegmatis; assay: Antimicrobial activity against Mycobacterium smegmatis MC2 155 ATCC 700084 at 62.5 mg/L after 72 hrs by MTT assay in presence of EtBr; assay type: functional
[8] = tested on: Mycolicibacterium smegmatis MC2 155; assay: Inhibition of multidrug resistance efflux pump in Mycobacterium smegmatis MC2 155 ATCC 700084 assessed as reduction in EtBr MIC at 62.5 mg/L by MTT assay relative to control
[9] = tested on: Mycolicibacterium smegmatis MC2 155; assay: Inhibition of multidrug resistance efflux pump in Mycobacterium smegmatis MC2 155 ATCC 700084 assessed as EtBr accumulation at 128 mg/L measured every 3 mins interval for 45 mins by fluorometric method; procedure, shortened: as §1
[10] = tested on: Mycolicibacterium smegmatis; assay: Antimicrobial activity against Mycobacterium smegmatis MC2 155 ATCC 700084 at 40 mg/L after 72 hrs by MTT assay in presence of EtBr; assay type: functional
[11] = tested on: Mycolicibacterium smegmatis MC2 155; assay: Inhibition of multidrug resistance efflux pump in Mycobacterium smegmatis MC2 155 ATCC 700084 assessed as EtBr accumulation at 12.5 mg/L measured every 3 mins interval for 45 mins by fluorometric method; procedure, shortened: as §1
[12] = tested on: Mycolicibacterium smegmatis; assay: Antimicrobial activity against Mycobacterium smegmatis MC2 155 ATCC 700084 at 16 mg/L after 72 hrs by MTT assay in presence of EtBr; assay type: functional
[13] = tested on: Mycolicibacterium smegmatis MC2 155; assay: Inhibition of multidrug resistance efflux pump in Mycobacterium smegmatis MC2 155 ATCC 700084 assessed as reduction in EtBr MIC at 16 mg/L by MTT assay relative to control
[14] = tested on: Mycolicibacterium smegmatis MC2 155; assay: Inhibition of multidrug resistance efflux pump in Mycobacterium smegmatis MC2 155 ATCC 700084 assessed as reduction in EtBr MIC at 250 mg/L by MTT assay relative to control
[15] = tested on: Mycolicibacterium smegmatis; assay: Antimicrobial activity against Mycobacterium smegmatis MC2 155 ATCC 700084 at 80 mg/L after 72 hrs by MTT assay in presence of EtBr; assay type: functional
[16] = tested on: Mycolicibacterium smegmatis; assay: Antimicrobial activity against Mycobacterium smegmatis MC2 155 ATCC 700084 at 31.2 mg/L after 72 hrs by MTT assay in presence of EtBr; assay type: functional
[17] = tested on: Mycolicibacterium smegmatis MC2 155; assay: Inhibition of multidrug resistance efflux pump in Mycobacterium smegmatis MC2 155 ATCC 700084 assessed as reduction in EtBr MIC at 31.2 mg/L by MTT assay relative to control

Row | SMILES | fractional inhibitory concentration index (FICI) [1] | fold change (FC) [2] | MIC [3] | Activity [6] | fractional inhibitory concentration index (FICI) [7] | fold change (FC) [8] | further results
1 | C=CCOc1ccccc1/C=C1\COc2cc(O)ccc2C1=O | 0.75 | 2 | 500 µg/mL (≈ 1620 µM) |  |  |  | 
2 | C=CCOc1cccc(/C=C2\COc3cc(O)ccc3C2=O)c1 | 0.62 | 8 | 250 µg/mL (≈ 811 µM) | Active | 0.5 | 4 | Activity [4]: Active; Activity [5]: Active
3 | O=C1/C(=C/c2ccc(C(F)(F)F)cc2)COc2cc(O)ccc21 | 0.75 | 4 | 250 µg/mL (≈ 781 µM) |  |  |  | 
4 | COC(=O)[C@H]1[C@H]2C[C@@H]3c4[nH]c5cc(OC)ccc5c4CCN3C[C@H]2C[C@@H](OC(=O)c2cc(OC)c(OC)c(OC)c2)[C@@H]1OC [RESERPINE] |  |  | 256 µg/mL (≈ 421 µM) |  |  |  | Activity [9]: Active; fractional inhibitory concentration index (FICI) [10]: 0.4
5 | COc1ccc(/C=C2\COc3c(ccc(O)c3O)C2=O)cc1 [INTRICATINOL] |  |  | 125 µg/mL (≈ 419 µM) |  | 1 | 2 | 
6 | COc1ccccc1/C=C1\COc2cc(O)ccc2C1=O | 0.75 | 4 | 250 µg/mL (≈ 886 µM) | Active |  |  | 
7 | O=C1/C(=C/c2ccc(O)cc2)COc2cc(O)ccc21 | 0.56 | 16 | 250 µg/mL (≈ 932 µM) | Active | 0.37 | 8 | 
8 | O=C1/C(=C/c2cccc(Cl)c2)COc2cc(O)ccc21 | 1 | 2 | 250 µg/mL (≈ 872 µM) |  |  |  | 
9 | O=C1/C(=C/c2ccccc2Br)COc2cc(O)ccc21 |  |  | 125 µg/mL (≈ 377 µM) |  | 1 | 2 | 
10 | N#CC(C#N)=NNc1cccc(Cl)c1 [CARBONYL CYANIDE M-CHLOROPHENYLHYDRAZONE] |  |  | 25 µg/mL (≈ 122 µM) |  |  |  | Activity [11]: Active; fractional inhibitory concentration index (FICI) [12]: 1.14; fold change (FC) [13]: 2
11 | O=C1/C(=C/c2ccc(Cl)cc2)COc2cc(O)ccc21 | 0.75 | 4 | 250 µg/mL (≈ 872 µM) | Active |  |  | 
12 | COc1cccc(/C=C2\COc3cc(O)ccc3C2=O)c1 | 0.75 | 2 | 500 µg/mL (≈ 1770 µM) |  |  |  | 
13 | COc1ccc(/C=C2\COc3cc(O)cc(O)c3C2=O)cc1 |  |  |  |  |  | 2 | fold change (FC) [14]: 4
14 | COc1ccc(/C=C2\COc3c(ccc(O)c3OC)C2=O)cc1 [E-8-METHOXYBONDUCELLIN] |  |  | 125 µg/mL (≈ 400 µM) |  | 1 | 2 | 
15 | O=C1/C(=C/c2cccc(O)c2)COc2cc(O)ccc21 | 0.5 | 4 | 500 µg/mL (≈ 1860 µM) | Active |  |  | 
16 | O=C1/C(=C/c2cccc(F)c2)COc2cc(O)ccc21 | 0.75 | 4 | 250 µg/mL (≈ 925 µM) | Active |  |  | 
17 | O=C1/C(=C/c2ccccc2)COc2cc(O)ccc21 | 0.37 | 8 | 500 µg/mL (≈ 1980 µM) | Active | 0.37 | 4 | 
18 | O=C1/C(=C/c2cccc(Br)c2)COc2cc(O)ccc21 | 0.75 | 2 | 500 µg/mL (≈ 1510 µM) |  |  |  | 
19 | O=C1/C(=C/c2ccc(Br)cc2)COc2cc(O)ccc21 | 0.75 | 2 | 500 µg/mL (≈ 1510 µM) |  |  |  | 
20 | C=CCOc1ccc(/C=C2\COc3cc(O)ccc3C2=O)cc1 | 0.75 | 2 | 250 µg/mL (≈ 811 µM) |  |  |  | 
21 | O=C1/C(=C/c2ccccc2Cl)COc2cc(O)ccc21 |  |  | 125 µg/mL (≈ 436 µM) |  | 1 | 2 | 
22 | CC[n+]1c(-c2ccccc2)c2cc(N)ccc2c2ccc(N)cc21.[Br-] [HOMIDIUM BROMIDE] |  |  | 16 µg/mL |  |  |  | 
23 | O=C1/C(=C/c2ccccc2F)COc2cc(O)ccc21 |  |  | 125 µg/mL (≈ 463 µM) | Active | 0.75 | 4 | Activity [4]: Active; Activity [5]: Active
24 | COc1ccc(CCN(C)CCCC(C#N)(c2ccc(OC)c(OC)c2)C(C)C)cc1OC (stereo not drawn) |  |  | 300 µg/mL (≈ 660 µM) |  |  |  | fractional inhibitory concentration index (FICI) [10]: 0.63; fractional inhibitory concentration index (FICI) [15]: 0.552
25 | O=C1/C(=C/c2ccc(F)cc2)COc2cc(O)ccc21 | 0.75 | 4 | 250 µg/mL (≈ 925 µM) | Active |  |  | 
26 | COc1ccc(/C=C2\COc3cc(O)ccc3C2=O)cc1 [BONDUCELLIN] |  |  | 125 µg/mL (≈ 443 µM) | Active | 0.62 | 8 | fractional inhibitory concentration index (FICI) [16]: 0.5; fold change (FC) [17]: 4
